Legend:
[1] = test system: Klebsiella pneumoniae; test: Antimicrobial activity against Klebsiella pneumoniae MTCC 109 at 1 mg/disc after 24 hrs by disc diffusion assay; format: functional
In short: (§1)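 Disc diffusion on Mueller Hinton agar. Inoculum was grown in MHB for 24 h at 37 °C, swabbed onto the plates and dried for 10 min. Discs with 1 mg compound were left 30 min at room temperature for diffusion, then incubated at 37 °C for 24 h. Inhibition zone was read in mm; run twice. Solvent was the negative control, streptomycin the positive control.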

[2] = test system: Staphylococcus aureus; test: Antimicrobial activity against […] Staphylococcus aureus MTCC 96 at 1 mg/disc after 24 hrs by disc diffusion assay; format: functional; in short: as §1
[3] = test system: Staphylococcus aureus; test: Antimicrobial activity against Staphylococcus aureus MTCC 96 after 24 hrs by two fold dilution method; format: functional; details: MTCC 96, 24 h
In short: (§2)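 Broth two-fold serial dilution in 96-well plates from 1000 to 7.81 µg/mL, compound in DMSO (2%). Inoculum was grown in MHB for 24 h at 37 °C; plates were incubated 24 h at 37 °C. 5 µL of broth was spotted onto MHA; MIC was the lowest concentration with no visible growth on agar. Streptomycin was the positive control.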

[4] = test system: Pseudomonas aeruginosa; test: Bactericidal activity against Pseudomonas aeruginosa MTCC 741 after 24 hrs by two fold dilution method; format: functional; details: MTCC 741, 24 h
In short: (§3)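 Tubes held 5 mL MHB with two-fold dilutions from 1000 to 7.81 µg/mL and were inoculated with 5 × 10^5 to 1 × 10^6 cells in 0.1 mL MHB, incubated without shaking. Turbidity was checked at 20 h, tubes vortexed and re-incubated 4 h.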

[5] = test system: Pseudomonas aeruginosa; test: Antimicrobial activity against Pseudomonas aeruginosa MTCC 741 at 1 mg/disc after 24 hrs by disc diffusion assay; format: functional; in short: as §1
[6] = test system: Malassezia pachydermatis; test: Antimicrobial activity against Malassezia pachydermatis at 1 mg/disc after 24 hrs by disc diffusion assay; format: functional
[7] = test system: Proteus vulgaris; test: Bactericidal activity against Proteus vulgaris MTCC 1771 after 24 hrs by two fold dilution method; format: functional; details: MTCC 1771, 24 h; in short: as §3
[8] = test system: Staphylococcus aureus; test: Antimicrobial activity against Staphylococcus aureus MTCC 96 at 1 mg/disc after 24 hrs by disc diffusion assay; format: functional; in short: as §1
[9] = test system: Salmonella enterica subsp. enterica serovar Paratyphi B; test: Bactericidal activity against Salmonella paratyphi B after 24 hrs by two fold dilution method; format: functional; in short: as §3
[10] = test system: Staphylococcus aureus; test: Bactericidal activity against Staphylococcus aureus MTCC 96 after 24 hrs by two fold dilution method; format: functional; details: MTCC 96, 24 h; in short: as §3
[11] = test system: Proteus vulgaris; test: Antimicrobial activity against Proteus vulgaris MTCC 1771 at 1 mg/disc after 24 hrs by disc diffusion assay; format: functional; in short: as §1
[12] = test system: Klebsiella pneumoniae; test: Antimicrobial activity against Klebsiella pneumoniae MTCC 109 after 24 hrs by two fold dilution method; format: functional; details: MTCC 109, 24 h; in short: as §2
[13] = test system: Candida albicans; test: Antimicrobial activity against Candida albicans MTCC 227 after 48 to 72 hrs by two fold dilution method; format: functional
In short: (§4)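 Yeast was grown in Sabouraud dextrose broth at 28 °C for 48 h and tested per CLSI reference methods. Two-fold serial dilutions from 1000 to 7.81 µg/mL, compound in DMSO (2%), in 96-well plates, incubated 48–72 h at 28 °C. MIC was the lowest concentration with no visible fungal growth. Ketoconazole was the positive control.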

[14] = test system: Salmonella typhimurium; test: Bactericidal activity against Salmonella typhimurium MTCC 1251 after 24 hrs by two fold dilution method; format: functional, Salmonella enterica subsp. enterica serovar Typhimurium; details: Salmonella enterica, MTCC 1251, 24 h; in short: as §3
[15] = test system: Shigella flexneri; test: Bactericidal activity against Shigella flexneri MTCC 1457 after 24 hrs by two fold dilution method; format: functional; details: MTCC 1457, 24 h; in short: as §3
[16] = test system: Malassezia pachydermatis; test: Antimicrobial activity against Malassezia pachydermatis after 48 to 72 hrs by two fold dilution method; format: functional; in short: as §4
[17] = test system: Staphylococcus aureus; test: Antimicrobial activity against methicillin-resistant Staphylococcus aureus MTCC 96 after 24 hrs by two fold dilution method; format: functional; details: MTCC 96, 24 h; in short: as §2
[18] = test system: Micrococcus luteus; test: Antimicrobial activity against Micrococcus luteus MTCC 106 after 24 hrs by two fold dilution method; format: functional; details: MTCC 106, 24 h; in short: as §2
[19] = test system: Bacillus subtilis; test: Antimicrobial activity against Bacillus subtilis MTCC 441 at 1 mg/disc after 24 hrs by disc diffusion assay; format: functional; in short: as §1
[20] = test system: Salmonella typhimurium; test: Antimicrobial activity against Salmonella typhimurium MTCC 1251 after 24 hrs by two fold dilution method; format: functional, Salmonella enterica subsp. enterica serovar Typhimurium; details: Salmonella enterica, MTCC 1251, 24 h; in short: as §2
[21] = test system: Klebsiella aerogenes; test: Bactericidal activity against Enterobacter aerogenes MTCC 111 after 24 hrs by two fold dilution method; format: functional; details: MTCC 111, 24 h; in short: as §3
[22] = test system: Bacillus subtilis; test: Bactericidal activity against Bacillus subtilis MTCC 441 after 24 hrs by two fold dilution method; format: functional; details: MTCC 441, 24 h; in short: as §3
[23] = test system: Shigella flexneri; test: Antimicrobial activity against Shigella flexneri MTCC 1457 after 24 hrs by two fold dilution method; format: functional; details: MTCC 1457, 24 h; in short: as §2
[24] = test system: Proteus vulgaris; test: Antimicrobial activity against Proteus vulgaris MTCC 1771 after 24 hrs by two fold dilution method; format: functional; details: MTCC 1771, 24 h; in short: as §2
[25] = test system: Salmonella enterica subsp. enterica serovar Paratyphi B; test: Antimicrobial activity against Salmonella paratyphi B at 1 mg/disc after 24 hrs by disc diffusion assay; format: functional; in short: as §1
[26] = test system: Klebsiella pneumoniae; test: Bactericidal activity against Klebsiella pneumoniae MTCC 109 after 24 hrs by two fold dilution method; format: functional; details: MTCC 109, 24 h; in short: as §3
[27] = test system: Shigella flexneri; test: Antimicrobial activity against Shigella flexneri MTCC 1457 at 1 mg/disc after 24 hrs by disc diffusion assay; format: functional; in short: as §1
[28] = test system: Klebsiella aerogenes; test: Antimicrobial activity against Enterobacter aerogenes MTCC 111 after 24 hrs by two fold dilution method; format: functional; details: MTCC 111, 24 h; in short: as §2
[29] = test system: Bacillus subtilis; test: Antimicrobial activity against Bacillus subtilis MTCC 441 after 24 hrs by two fold dilution method; format: functional; details: MTCC 441, 24 h; in short: as §2
[30] = test system: Micrococcus luteus; test: Bactericidal activity against Micrococcus luteus MTCC 106 after 24 hrs by two fold dilution method; format: functional; details: MTCC 106, 24 h; in short: as §3
[31] = test system: Malassezia pachydermatis; test: Fungicidal activity against Malassezia pachydermatis after 48 to 72 hrs by two fold dilution method; format: functional
[32] = test system: Candida albicans; test: Fungicidal activity against Candida albicans MTCC 227 after 48 to 72 hrs by two fold dilution method; format: functional
[33] = test system: Salmonella enterica subsp. enterica serovar Paratyphi B; test: Antimicrobial activity against Salmonella paratyphi B after 24 hrs by two fold dilution method; format: functional; in short: as §2
[34] = test system: Staphylococcus aureus; test: Bactericidal activity against methicillin-resistant Staphylococcus aureus MTCC 96 after 24 hrs by two fold dilution method; format: functional; details: MTCC 96, 24 h; in short: as §3
[35] = test system: Pseudomonas aeruginosa; test: Antimicrobial activity against Pseudomonas aeruginosa MTCC 741 after 24 hrs by two fold dilution method; format: functional; details: MTCC 741, 24 h; in short: as §2
[36] = test system: Klebsiella aerogenes; test: Antimicrobial activity against Enterobacter aerogenes MTCC 111 at 1 mg/disc after 24 hrs by disc diffusion assay; format: functional; in short: as §1
[37] = test system: Candida albicans; test: Antimicrobial activity against Candida albicans MTCC 227 at 1 mg/disc after 24 hrs by disc diffusion assay; format: functional
[38] = test system: Micrococcus luteus; test: Antimicrobial activity against Micrococcus luteus MTCC 106 at 1 mg/disc after 24 hrs by disc diffusion assay; format: functional; in short: as §1
[39] = test system: Salmonella typhimurium; test: Antimicrobial activity against Salmonella typhimurium MTCC 1251 at 1 mg/disc after 24 hrs by disc diffusion assay; format: functional, Salmonella enterica subsp. enterica serovar Typhimurium; in short: as §1

COc1ccc([C@@H](C)N[C@@H](C)[C@H](O)c2ccccc2)cc1.Cl
inhibition zone (IZ) [1]: 18 mm
inhibition zone (IZ) [2]: 15 mm
MIC [3]: 125 mg/L
MBC [4]: 250 mg/L
inhibition zone (IZ) [5]: 15 mm
inhibition zone (IZ) [6]: 18 mm
MBC [7]: 62.5 mg/L
inhibition zone (IZ) [8]: 15 mm
MBC [9]: 125 mg/L
MBC [10]: 250 mg/L
inhibition zone (IZ) [11]: 17 mm
MIC [12]: 62.5 mg/L
MIC [13]: 62.5 mg/L
MBC [14]: 500 mg/L
MBC [15]: 31.2 mg/L
MIC [16]: 62.5 mg/L
MIC [17]: 125 mg/L
MIC [18]: 125 mg/L
inhibition zone (IZ) [19]: 14 mm
MIC [20]: 250 mg/L
MBC [21]: 125 mg/L
MBC [22]: 250 mg/L
MIC [23]: 31.2 mg/L
MIC [24]: 62.5 mg/L
inhibition zone (IZ) [25]: 16 mm
MBC [26]: 125 mg/L
inhibition zone (IZ) [27]: 18 mm
MIC [28]: 125 mg/L
MIC [29]: 125 mg/L
MBC [30]: 250 mg/L
MFC [31]: 62.5 mg/L
MFC [32]: 62.5 mg/L
MIC [33]: 125 mg/L
MBC [34]: 250 mg/L
MIC [35]: 125 mg/L
inhibition zone (IZ) [36]: 14 mm
inhibition zone (IZ) [37]: 17 mm
inhibition zone (IZ) [38]: 15 mm
inhibition zone (IZ) [39]: 13 mm

C[C@H](N[C@H](C)[C@@H](O)c1ccccc1)c1ccccc1.Cl
inhibition zone (IZ) [1]: 15 mm
inhibition zone (IZ) [2]: 14 mm
MIC [3]: 125 mg/L
MBC [4]: 500 mg/L
inhibition zone (IZ) [5]: 10 mm
inhibition zone (IZ) [6]: 14 mm
MBC [7]: 500 mg/L
inhibition zone (IZ) [8]: 15 mm
MBC [9]: 500 mg/L
MBC [10]: 250 mg/L
inhibition zone (IZ) [11]: 13 mm
MIC [12]: 125 mg/L
MIC [13]: 125 mg/L
MBC [14]: 250 mg/L
MBC [15]: 500 mg/L
MIC [16]: 125 mg/L
MIC [17]: 125 mg/L
MIC [18]: 125 mg/L
inhibition zone (IZ) [19]: 16 mm
MIC [20]: 250 mg/L
MBC [21]: 250 mg/L
MBC [22]: 62.5 mg/L
MIC [23]: 250 mg/L
MIC [24]: 250 mg/L
inhibition zone (IZ) [25]: 13 mm
MBC [26]: 250 mg/L
inhibition zone (IZ) [27]: 12 mm
MIC [28]: 125 mg/L
MIC [29]: 62.5 mg/L
MBC [30]: 125 mg/L
MFC [31]: 125 mg/L
MFC [32]: 125 mg/L
MIC [33]: 250 mg/L
MBC [34]: 125 mg/L
MIC [35]: 250 mg/L
inhibition zone (IZ) [36]: 14 mm
inhibition zone (IZ) [37]: 15 mm
inhibition zone (IZ) [38]: 15 mm
inhibition zone (IZ) [39]: 12 mm

CC[C@H](N[C@H](C)[C@@H](O)c1ccccc1)c1ccccc1.Cl
inhibition zone (IZ) [1]: 24 mm
inhibition zone (IZ) [2]: 22 mm
MIC [3]: 15.6 mg/L
MBC [4]: 125 mg/L
inhibition zone (IZ) [5]: 16 mm
inhibition zone (IZ) [6]: 22 mm
MBC [7]: 62.5 mg/L
inhibition zone (IZ) [8]: 24 mm
MBC [9]: 62.5 mg/L
MBC [10]: 31.2 mg/L
inhibition zone (IZ) [11]: 20 mm
MIC [12]: 31.2 mg/L
MIC [13]: 31.2 mg/L
MBC [14]: 62.5 mg/L
MBC [15]: 62.5 mg/L
MIC [16]: 31.2 mg/L
MIC [17]: 31.2 mg/L
MIC [18]: 31.2 mg/L
inhibition zone (IZ) [19]: 22 mm
MIC [20]: 62.5 mg/L
MBC [21]: 31.2 mg/L
MBC [22]: 62.5 mg/L
MIC [23]: 31.2 mg/L
MIC [24]: 31.2 mg/L
inhibition zone (IZ) [25]: 20 mm
MBC [26]: 62.5 mg/L
inhibition zone (IZ) [27]: 20 mm
MIC [28]: 31.2 mg/L
MIC [29]: 31.2 mg/L
MBC [30]: 31.2 mg/L
MFC [31]: 31.2 mg/L
MFC [32]: 31.2 mg/L
MIC [33]: 62.5 mg/L
MBC [34]: 31.2 mg/L
MIC [35]: 62.5 mg/L
inhibition zone (IZ) [36]: 20 mm
inhibition zone (IZ) [37]: 20 mm
inhibition zone (IZ) [38]: 23 mm
inhibition zone (IZ) [39]: 19 mm
